Most compounds without a hit are left out; they make up all but 2.3% or so of the library.
TRPC4 PAM: allosterically enhances the mouse TRPC4 cation channel. Q9QUQ5. HEK293 TRPC4beta/mu-opioid, DAMGO EC20, Fluo-4 Ca2+ flux; hits give high values. B-score at 10 µM. 0.42% of 310,000 active. AID 2227;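 active = B-score of calcium response area above 5 SD of library B-scores, with initial fluorescence ratio within 5 SD of library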;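 also: B-score of integrated fluorescence ratio over time as area under calcium response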
TRPC6 inh: blocks the mouse TRPC6 cation channel. B-score at 10 µM. 1.1% of 310,000 active. HEK293-TRPC6, membrane potential dye, ACh-evoked depolarization; hits give low values. Q61143;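 active = B-score under library mean minus 3 SD, initial fluorescence not abnormally high, positive integrated signal ratio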;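 also: B-score derived from integrated fluorescence ratio over the kinetic read; more negative B-score means stronger inhibition of depolarization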
Target sequence (Q61143 whole entry, looked up): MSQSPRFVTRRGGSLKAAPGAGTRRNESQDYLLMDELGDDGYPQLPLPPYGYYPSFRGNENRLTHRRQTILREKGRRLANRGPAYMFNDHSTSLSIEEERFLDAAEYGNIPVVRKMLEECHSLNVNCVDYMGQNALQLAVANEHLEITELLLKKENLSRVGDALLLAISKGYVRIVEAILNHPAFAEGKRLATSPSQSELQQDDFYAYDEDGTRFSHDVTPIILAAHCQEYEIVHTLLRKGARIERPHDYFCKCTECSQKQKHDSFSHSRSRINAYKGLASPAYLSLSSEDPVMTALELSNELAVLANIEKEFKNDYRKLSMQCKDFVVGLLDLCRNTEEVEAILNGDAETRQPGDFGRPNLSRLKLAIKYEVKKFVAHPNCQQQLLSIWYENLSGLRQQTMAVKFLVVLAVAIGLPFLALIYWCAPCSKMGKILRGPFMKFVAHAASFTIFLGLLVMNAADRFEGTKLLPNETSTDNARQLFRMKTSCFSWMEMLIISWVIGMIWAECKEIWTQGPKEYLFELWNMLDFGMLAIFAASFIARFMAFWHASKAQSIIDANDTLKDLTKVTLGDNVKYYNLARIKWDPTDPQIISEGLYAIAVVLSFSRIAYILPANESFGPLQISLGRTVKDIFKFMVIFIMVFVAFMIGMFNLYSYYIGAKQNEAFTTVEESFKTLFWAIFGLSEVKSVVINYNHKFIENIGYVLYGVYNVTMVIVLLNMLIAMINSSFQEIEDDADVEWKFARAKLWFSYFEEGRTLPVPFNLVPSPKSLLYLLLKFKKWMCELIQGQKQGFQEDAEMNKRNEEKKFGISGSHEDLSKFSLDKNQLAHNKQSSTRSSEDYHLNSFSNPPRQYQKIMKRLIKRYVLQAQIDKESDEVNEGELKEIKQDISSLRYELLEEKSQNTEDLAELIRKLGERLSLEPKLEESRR
TRPC4 act: TRPC4 (mouse) channel activation | HEK293 TRPC4beta/mu-opioid, Fluo4 calcium fluorescence; hits give high values | B-score at 10 µM | 0.49% of 310,000 active | Q9QUQ5;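 active = B-score above 5 SD of library B-scores, and initial fluorescence ratio not above library mean plus 5 SD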;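 also: positive B-score marks a calcium rise read as TRPC4 activation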
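system = HEK293 cells stably co-expressing mouse TRPC4beta and mu-opioid receptor | schedule = Fluo4 dye loading 45 min at room temperature, 110 s recording | measure = B-scored integrated calcium fluorescence ratio | signal = Fluo4 calcium-sensitive dye fluorescence, kinetic, 1 Hz baseline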
TRPC6 activator: activators of mouse TRPC6 channel | 0.13% of 310,000 active | Q61143 | HEK293-TRPC6 membrane potential dye fluorescence; hits give high values | B-score at 10 µM;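 active = B-score of the integrated fluorescence ratio above library mean plus 3 SD, and starting fluorescence ratio within library mean plus 5 SD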;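 also: higher score means more depolarization so channel activation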
TRPC4 block: inhibitors of mouse TRPC4 channel. Q9QUQ5. HEK293 TRPC4beta/mu-opioid, DAMGO-evoked Fluo4 calcium flux; hits give low values. B-score at 10 µM. 0.39% of 300,000 active;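 active = B-score over 3 SD under the library average, no early fluorescence shift, positive overall ratio signal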
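material = TRPC4beta/mu-opioid receptor HEK293 cell line | probe or stimulus = sequential submaximal and maximal DAMGO stimulation | compound dosing = one concentration per compound | measured by = Fluo4 Ca2+ flux fluorescence | evaluation = integrated fluorescence ratio relative to baseline, converted to per-well B score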
TRPC4 sel inh 2: second check of whether TRPC6 inhibitors also affect mouse TRPC4 | inhibition, % at 10 µM | shares compounds with TRPC6 inh | AID 2776 | HEK293 TRPC4/MOR, membrane potential dye fluorescence; channel activated by saturating DAMGO dose | 42% of 920 active;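 active = compounds whose fluorescence signal differed from control wells by over 3 SD, either direction, in both duplicate plates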
TRPC4 spec: selectivity of TRPC6 inhibitors: effect on mouse TRPC4 | shares compounds with TRPC6 inh | HEK293 TRPC4/mu-opioid, membrane potential fluorescence | activity change, negative = inhibition, % at 10 µM | 61% of 920 active;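 active = rise or fall in signal beyond 3 SD of buffer-only wells in both replicate plates, either sign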;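 also: integrated kinetic ratio of fluorescence range over baseline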
HEK293 MPD ctr 2-1: second counter-screen for TRPC6 inhibitors: parental HEK293 cells. parental HEK293 membrane potential dye fluorescence; maximal acetylcholine challenge after compound addition. 31% of 920 active. shares compounds with TRPC6 inh. signal change vs control, % at 10 µM. AID 2779;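 active = membrane potential signal moving either way by over 3 SD of the maximum-effect control, in both duplicate plates, meaning non-specific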
HEK293 MPD ctr-1: checks TRPC6 inhibitor effects in parental HEK293 cells. shares compounds with TRPC6 inh. 60% of 920 active. parental HEK293 membrane potential dye fluorescence. membrane potential signal change, % at 10 µM;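 active = membrane potential signal shifting up or down by more than 3 SD of buffer-only wells, on both duplicate plates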
HEK293 MPD ctr-2: checks TRPC6 modulator effects in parental HEK293 cells | shares compounds with TRPC6 inh | membrane potential dye fluorescence | membrane potential signal change, % at 10 µM | 51% of 2,400 active | AID 488924;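 active = membrane potential signal moves up or down beyond 5 SD from buffer-only wells, on both duplicate plates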
HEK293 MPD ctr 2-2: parental HEK293 nonspecific activity of TRPC6 modulators, second screen. 14% of 2,400 active. shares compounds with TRPC6 inh. membrane potential dye fluorescence; after compound, maximal acetylcholine stimulation. inhibition, % at 10 µM;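 active = membrane potential signal drops by more than 5 SD from the mean control signal, in both duplicate plates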;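 also: plate controls were acetylcholine ECmax control wells for no effect and buffer only wells for full effect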
TRPC4 ctr mod: selectivity of TRPC6 modulators against mouse TRPC4; shares compounds with TRPC6 inh; HEK293 TRPC4/mu-opioid, membrane potential fluorescence; percent change from control (negative = decrease, positive = increase), % at 10 µM; 69% of 2,400 active;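 active = membrane potential signal moved up or down beyond 5 SD of buffer control wells, in both duplicate plates, actives on both sides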;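 also: plate controls were assay buffer wells for no effect and DAMGO maximal-effect wells for full effect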
TRPC4/MOR inh 2: mouse TRPC4 off-target activity of TRPC6 modulators, second screen; shares compounds with TRPC6 inh; HEK293 TRPC4/mu-opioid, membrane potential dye fluorescence; stimulated with maximal-effect DAMGO; inhibition, % at 10 µM; 55% of 2,400 active; AID 488928;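 active = drop in membrane potential signal beyond 5 SD of the control wells in both duplicate plates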;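 also: TRPC4 counter screen for TRPC6 hits run under conditions tuned for TRPC6 not TRPC4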
TRPC6 block conf: mouse TRPC6 inhibitor confirmation | AID 488960 | HEK293-TRPC6, membrane potential dye, ACh-evoked depolarization | 43% of 3,300 active | shares compounds with TRPC6 inh | inhibition, % at 10 µM;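 active = fluorescence ratio falls more than 5 SD below the full-stimulation control mean, in both duplicate runs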;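 also: integrated fluorescence ratio of peak minus minimum over baseline after agonist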
TRPC6 act confirm: confirmation of mouse TRPC6 activators; AID 488961; 11% of 2,800 active; shares compounds with TRPC6 inh; HEK293-TRPC6 membrane potential dye fluorescence, FDSS; activation, % at 10 µM;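 active = ratio signal rise beyond 5 SD above unstimulated control wells' mean, seen in both duplicate runs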;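 also: plate controls were buffer EC0 wells for no effect and acetylcholine ECmax response for full effect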
* marks the source's active call; other numbers are inactive results; i = inactive; / = no result given.

SMILES	TRPC4 PAM	TRPC6 inh	TRPC4 act	TRPC6 activator	TRPC4 block	HEK293 MPD ctr-2	HEK293 MPD ctr 2-2	TRPC4 ctr mod	TRPC4/MOR inh 2	TRPC6 block conf	TRPC6 act confirm	others
O=C1c2cnc3ncnn3c2CC2c3ccccc3CCN12 (configuration not stated)	i	-4.99*	i	i	i	-105.0%*	i	-19.5%*	i	i	i
CCCn1c2c(c(O)c(C(=O)Nc3nc4ccccc4s3)c1=O)CCCC2	i	i	i	i	i	/	/	/	/	/	/
O=c1oc2ccccc2nc1/C=C(\O)c1ccccc1	i	i	i	i	i	/	/	/	/	/	/
CC(C)(C)OC(=O)NN1CC(=O)N2Cc3[nH]c4ccccc4c3C[C@H]2C1=O	i	i	i	i	i	/	/	/	/	/	/
COc1ccc(/C=N/n2c(-c3ccc(C)cc3)n[nH]c2=S)cc1OC	i	i	i	i	i	/	/	/	/	/	/
CC(C)CN=c1cc(-c2ccccc2)oc2ccc(Cl)cc12	i	-7.36*	i	i	i	/	/	/	/	i	i	TRPC4 sel inh 2=75.5%*;TRPC4 spec=-14.5%*;HEK293 MPD ctr 2-1=i;HEK293 MPD ctr-1=-268.5%*
Nc1cccc(C(=O)NCCNC(=O)c2cccc(N)c2)c1	i	-7.09*	i	i	i	/	/	/	/	i	i	TRPC4 sel inh 2=i;TRPC4 spec=i;HEK293 MPD ctr 2-1=i;HEK293 MPD ctr-1=i
CC(C)NC(=O)c1cnc(Sc2ncc(C(F)(F)F)cc2Cl)n1C	i	-5.71*	i	i	i	i	i	i	i	i	i
O=c1[nH]c(-c2ccccc2)c(-c2ccccc2)nc1[N+](=O)[O-]	i	i	i	11.7*	i	i	i	16.5%*	i	i	47.5%*
CNC(=O)c1ccc(Nc2nnc(C)c3ccccc23)cc1	i	-5.52*	i	i	i	-99.0%*	i	i	i	i	i
O=C(NC(=S)NC1C2CC3CC(C2)CC1C3)C12CC3CC(CC(C3)C1)C2 (configuration not stated)	i	-8.01*	i	i	i	/	/	/	/	i	i	TRPC4 sel inh 2=i;TRPC4 spec=i;HEK293 MPD ctr 2-1=i;HEK293 MPD ctr-1=i
CN(CC1CCOCC1)C(=O)CC1C(=O)NCCN1CC1CCCCC1 (configuration not stated)	i	i	i	i	i	/	/	/	/	/	/
O=S(=O)(Nc1nc2ccc(S(=O)(=O)N3CCCC3)cc2s1)c1ccc(F)cc1	i	i	i	i	i	/	/	/	/	/	/
Cc1ccc(S(=O)(=O)NCC(=O)OCC(=O)NCc2ccc(F)cc2)cc1	i	i	i	i	i	/	/	/	/	/	/
CCOC(=O)C1=C(C)N(C)C(=S)NC1c1ccccc1Cl (configuration not stated)	i	i	i	i	i	/	/	/	/	/	/
O=C(NCc1ccccn1)C1CC(c2ccc(F)cc2)=NO1 (configuration not stated)	i	i	i	i	i	/	/	/	/	/	/
C=CCOC(=O)C1=C(C)NC(=O)NC1c1cc(Cl)cc(Cl)c1OC (configuration not stated)	i	i	i	i	i	/	/	/	/	/	/
COc1cc(/C=N/Nc2nc(N3CCCC3)nc(N3CCCC3)n2)ccc1OCc1ccccc1F	i	-7.37*	i	i	i	/	/	/	/	i	i	TRPC4 sel inh 2=i;TRPC4 spec=-14.4%*;HEK293 MPD ctr 2-1=i;HEK293 MPD ctr-1=i
Cc1ccc(NC(=O)c2cncc(Br)c2)c(O)c1	i	i	i	i	i	/	/	/	/	/	/
O=C(CNCCC1=CCCCC1)Nc1ccc(N2CCCCCC2)cc1	i	-7.23*	i	i	i	/	/	/	/	i	i	TRPC4 sel inh 2=70.0%*;TRPC4 spec=-11.9%*;HEK293 MPD ctr 2-1=i;HEK293 MPD ctr-1=-152.0%*
CN(C)CCC#CC(O)(c1ccccc1)c1ccccc1	i	-5.69*	i	i	i	i	98.0%*	7.0%*	i	83.5%*	/
O=C(Nc1ccncc1)Nc1ccc(Cl)cc1	i	i	i	i	i	/	/	/	/	/	/
Cc1ccc(S(=O)(=O)n2c(N)nc3ccccc32)cc1	i	-8.44*	i	i	i	/	/	/	/	63.5%*	i	TRPC4 sel inh 2=i;TRPC4 spec=i;HEK293 MPD ctr 2-1=38.0%*;HEK293 MPD ctr-1=i
CCOC(=O)c1c(NC(=O)c2c(C(=O)O)cccc2[N+](=O)[O-])sc2c1CCCC2	i	i	i	29.5*	i	194.0%*	i	31.0%*	i	i	116.5%*
CC(C)(C)OC(=O)NC(CNCc1ccccc1)Cc1ccccc1 (configuration not stated)	i	-5.33*	i	i	i	136.0%*	i	24.5%*	34.0%*	i	/
CC(C)[C@H](Nc1ccc(C(F)(F)F)cc1[N+](=O)[O-])C(=O)O	i	i	i	i	i	/	/	/	/	/	/
Cc1cccc(NS(=O)(=O)c2cccc(C(=O)NCC3(N4CCCCC4)CCCCC3)c2)c1	i	-5.04*	i	i	i	i	i	i	72.0%*	52.0%*	/
CC(=O)c1ccc(S(=O)(=O)NCCC(=O)OCC(=O)N2CCCC2=O)cc1	i	i	i	i	i	/	/	/	/	/	/

High-throughput results (PubChem)
